{"source": "ChEMBL document CHEMBL1142533", "about": "“Structure-based virtual screening and biological evaluation of Mycobacterium tuberculosis adenosine 5'-phosphosulfate reductase inhibitors” (J Med Chem, 2008)", "key": {"[1]": {"test_system": "Mycobacterium tuberculosis", "test": "Inhibition of Mycobacterium tuberculosis APS reductase assessed as [35S]sulphite release at 100 uM"}, "[2]": {"test": "Binding affinity to Mycobacterium tuberculosis APS reductase", "method_in_brief": "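Timed aliquots quenched in 2% charcoal/20 mM Na2SO3, radiolabeled sulfite in supernatant counted. kobs from single-exponential fit; Ki (=Kd) from kobs dependence on inhibitor concentration.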"}, "[3]": {"target": "T1, Receptor-type tyrosine-protein phosphatase C (Homo sapiens) (UniProt P08575)", "T1 sequence (whole entry)": "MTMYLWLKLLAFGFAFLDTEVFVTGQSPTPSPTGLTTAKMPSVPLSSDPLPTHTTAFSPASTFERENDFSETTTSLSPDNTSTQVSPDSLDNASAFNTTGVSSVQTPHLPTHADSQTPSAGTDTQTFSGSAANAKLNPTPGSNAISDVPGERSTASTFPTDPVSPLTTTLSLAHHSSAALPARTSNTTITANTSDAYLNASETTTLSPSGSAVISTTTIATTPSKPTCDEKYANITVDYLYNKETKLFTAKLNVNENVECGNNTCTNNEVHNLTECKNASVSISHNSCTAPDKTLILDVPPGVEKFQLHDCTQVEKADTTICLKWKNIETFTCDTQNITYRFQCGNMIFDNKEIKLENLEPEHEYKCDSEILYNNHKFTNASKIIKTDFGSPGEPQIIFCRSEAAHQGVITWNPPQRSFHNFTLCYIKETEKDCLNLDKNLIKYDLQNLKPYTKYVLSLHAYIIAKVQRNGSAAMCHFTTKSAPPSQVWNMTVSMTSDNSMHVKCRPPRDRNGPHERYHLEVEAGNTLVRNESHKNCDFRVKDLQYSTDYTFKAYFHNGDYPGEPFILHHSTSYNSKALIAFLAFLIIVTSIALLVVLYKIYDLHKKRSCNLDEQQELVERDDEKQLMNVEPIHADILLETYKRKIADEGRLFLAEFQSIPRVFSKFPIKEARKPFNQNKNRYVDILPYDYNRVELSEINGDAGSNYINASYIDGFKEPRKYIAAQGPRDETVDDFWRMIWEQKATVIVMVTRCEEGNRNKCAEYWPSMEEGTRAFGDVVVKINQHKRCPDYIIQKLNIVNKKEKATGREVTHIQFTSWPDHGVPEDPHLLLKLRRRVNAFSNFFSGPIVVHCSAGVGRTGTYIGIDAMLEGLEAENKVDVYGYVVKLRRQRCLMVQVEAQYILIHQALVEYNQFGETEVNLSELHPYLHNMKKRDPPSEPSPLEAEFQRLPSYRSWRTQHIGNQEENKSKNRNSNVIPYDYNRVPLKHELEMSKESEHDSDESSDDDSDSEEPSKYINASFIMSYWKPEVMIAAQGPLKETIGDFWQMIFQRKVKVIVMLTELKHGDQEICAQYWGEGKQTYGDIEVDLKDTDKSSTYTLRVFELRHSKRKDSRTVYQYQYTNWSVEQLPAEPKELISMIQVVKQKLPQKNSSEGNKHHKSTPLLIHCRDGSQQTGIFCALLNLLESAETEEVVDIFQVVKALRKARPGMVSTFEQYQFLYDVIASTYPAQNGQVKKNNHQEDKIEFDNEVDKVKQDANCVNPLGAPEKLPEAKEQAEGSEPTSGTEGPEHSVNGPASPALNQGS"}}, "note": "pKd: −log10 of the molar value."}
{"smiles": "O=C1c2ccccc2-c2cc([N+](=O)[O-])c([N+](=O)[O-])cc21", "values": [{"measurement": "inhibition", "setting": "[1]", "value": "> 50", "unit": "%"}, {"measurement": "pKd", "setting": "[2]", "value": 4.43}]}
{"smiles": "Nc1nc(Sc2ccc([N+](=O)[O-])c3nonc23)c2nc[nH]c2n1", "values": [{"measurement": "inhibition", "setting": "[1]", "value": "> 90", "unit": "%"}, {"measurement": "pKd", "setting": "[2]", "value": 4.82}]}
{"smiles": "CC(=O)[C@H]1CC[C@H]2C34C=C[C@]5(C[C@@H](O)CC[C@]5(C)C3=CC[C@]12C)[C@H](C(=O)O)[C@@H]4C(=O)O", "values": [{"measurement": "pKd", "setting": "[2]", "value": 3.90}]}
{"smiles": "O=C(O)CCc1nnc2c3ccccc3c3ccccc3c2n1", "values": [{"measurement": "inhibition", "setting": "[1]", "value": "> 50", "unit": "%"}, {"measurement": "pKd", "setting": "[2]", "value": 4.33}]}
{"smiles": "O=C1c2ccccc2-c2c1cc([N+](=O)[O-])cc2[N+](=O)[O-]", "values": [{"measurement": "pKd", "setting": "[2]", "value": 4.32}]}
{"smiles": "O=[N+]([O-])c1ccc(Sc2cccc[n+]2[O-])c2nonc12", "values": [{"measurement": "pKd", "setting": "[2]", "value": 4.71}]}
{"smiles": "O=C(O)C[S+]([O-])c1ccc2c3c(cccc13)C(=O)c1ccccc1-2", "note": "(centres undefined)", "values": [{"measurement": "pKd", "setting": "[2]", "value": 3.74}]}
{"smiles": "CC(=O)Nc1cc2c(cc1[N+](=O)[O-])-c1ccccc1C2=O", "values": [{"measurement": "pKd", "setting": "[2]", "value": 4.50}]}
{"smiles": "O=C1c2cc(F)ccc2-c2cc(F)c([N+](=O)[O-])cc21", "values": [{"measurement": "pKd", "setting": "[2]", "value": 4.35}]}
{"smiles": "O=C1C(=O)c2cc([N+](=O)[O-])ccc2-c2ccccc21", "values": [{"measurement": "Kinact", "setting": "[3]", "value": 4300, "unit": "M⁻¹ s⁻¹"}, {"measurement": "pKd", "setting": "[2]", "value": 5.17}]}
